Measurements reported in ChEMBL document CHEMBL3421570, “Combinatorial Libraries As a Tool for the Discovery of Novel, Broad-Spectrum Antibacterial Agents Targeting the ESKAPE Pathogens” (J Med Chem, 2015).
Active and inactive are the calls of the source. No cut-off for these calls is given here.

Experiments:
Enterococcus faecium = assay: Antimicrobial activity against Enterococcus faecium assessed as inhibition of microbial growth at 45 uM after 24 hrs; assay type: functional, organism-based
Summary of the method: (§1)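 Broth microdilution single-concentration read: overnight cultures diluted 1:1000, compound in DMF (≤2.0%) added, 37°C for 24 h, growth inhibition scored visually by lack of turbidity; triplicate. Gram-positives grown in TSB, Gram-negatives in LB.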

Enterobacter cloacae [1] = assay: Antimicrobial activity against Enterobacter cloacae assessed as inhibition of microbial growth at 45 uM after 24 hrs; assay type: functional, organism-based; summary of the method: as §1
Acinetobacter baumannii [2] = assay: Antimicrobial activity against Acinetobacter baumannii assessed as inhibition of microbial growth at 45 uM after 24 hrs; assay type: functional, organism-based; summary of the method: as §1
Pseudomonas aeruginosa = assay: Antimicrobial activity against Pseudomonas aeruginosa assessed as inhibition of microbial growth at 45 uM after 24 hrs; assay type: functional, organism-based; summary of the method: as §1
Staphylococcus aureus [3] = assay: Antimicrobial activity against Staphylococcus aureus assessed as inhibition of microbial growth at 45 uM after 24 hrs; assay type: functional, organism-based; summary of the method: as §1
Klebsiella pneumoniae [4] = assay: Antimicrobial activity against Klebsiella pneumoniae assessed as inhibition of microbial growth at 45 uM after 24 hrs; assay type: functional, organism-based; summary of the method: as §1
Acinetobacter baumannii [5] = assay: Ratio of MIC for Acinetobacter baumannii measured after 8 cycle passage to MIC for wild type Acinetobacter baumannii; assay type: functional
Enterobacter cloacae [6] = assay: Ratio of MIC for Enterobacter cloacae measured after 8 cycle passage to MIC for wild type Enterobacter cloacae; assay type: functional
Staphylococcus aureus [7] = assay: Ratio of MIC for Staphylococcus aureus measured after 8 cycle passage to MIC for wild type Staphylococcus aureus; assay type: functional
Klebsiella pneumoniae [8] = assay: Ratio of MIC for Klebsiella pneumoniae measured after 8 cycle passage to MIC for wild type Klebsiella pneumoniae; assay type: functional

Row | Structure (SMILES) | growth inhibition (GI) (Enterococcus faecium) | growth inhibition (GI) (Enterobacter cloacae [1]) | growth inhibition (GI) (Acinetobacter baumannii [2]) | growth inhibition (GI) (Pseudomonas aeruginosa) | growth inhibition (GI) (Staphylococcus aureus [3]) | growth inhibition (GI) (Klebsiella pneumoniae [4]) | Ratio (Acinetobacter baumannii [5]) | Ratio (Enterobacter cloacae [6]) | Ratio (Staphylococcus aureus [7]) | Ratio (Klebsiella pneumoniae [8])
1 | N=C1NC[C@H](CCCCN2C[C@@H](Cc3cccc4ccccc34)N(CCCCC3CCCCC3)C2=N)N1CCC12CC3CC(CC(C3)C1)C2 | inactive | inactive | inactive | inactive | inactive | inactive |  |  |  | 
2 | CN[C@H](CC(C)C)C(=O)N[C@H]1C(=O)N[C@@H](CC(N)=O)C(=O)N[C@H]2C(=O)N[C@H]3C(=O)N[C@H](C(=O)N[C@H](C(=O)O)c4cc(O)cc(O)c4-c4cc3ccc4O)[C@H](O)c3ccc(c(Cl)c3)Oc3cc2cc(c3O[C@@H]2O[C@H](CO)[C@@H](O)[C@H](O)[C@H]2O[C@H]2C[C@](C)(N)[C@H](O)[C@H](C)O2)Oc2ccc(cc2Cl)[C@H]1O [VANCOMYCIN] |  |  |  |  |  |  | <=128 | <=128 | 128 | <=128
3 | CCCC[C@H]1CN(CCCC[C@H]2CNC(=N)N2CCC23CC4CC(CC(C4)C2)C3)C(=N)N1CCc1ccc(-c2ccccc2)cc1 | Active | Active | Active | Active | Active | Active |  |  |  | 
4 | CCCC[C@H]1CN(CCCC[C@H]2CNC(=N)N2CCCCC2CCCCC2)C(=N)N1CCc1ccc(-c2ccccc2)cc1 | Active | Active | Active | Active | Active | Active |  |  |  | 
